Data as given in ChEMBL document CHEMBL1773052, “3-Trifluoromethylquinoxaline N,N'-dioxides as anti-trypanosomatid agents. Identification of optimal anti-T. cruzi agents and mechanism of action studies” (J Med Chem, 2011).
Activity calls are given as the source filed them. No cut-off for these calls is given here.

What was measured:
Trypanosoma cruzi [1] = test: Antitrypanosomal activity against Trypanosoma cruzi Tulahuen 2 epimastigotes assessed as growth inhibition at 25 uM after 5 days relative to control; type: functional; details: Tulahuen 2, 120 h, read-out: GI
In short: (§1)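 Epimastigotes grown axenically at 28 °C in BHI-tryptose + 5% FBS; a 10-day stationary culture was inoculated to 1 × 10⁶ cells/mL. Drug added from DMSO stock, final DMSO ≤0.4%, vehicle control. A600 read daily. PGI on day 5 corrects for day-0 absorbance, relative to control. […] Three independent experiments.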

Trypanosoma cruzi [2] = test: Antitrypanosomal activity against Trypanosoma cruzi Tulahuen 2 epimastigotes assessed as growth inhibition after 5 days; type: functional; details: Tulahuen 2, 120 h, read-out: ID50; in short: as §1
Trypanosoma cruzi [3] = test: Antitrypanosomal activity against Trypanosoma cruzi CL Brener clone epimastigotes assessed as cell death after 2 days by MTT assay; type: functional; details: 48 h, read-out: ID50 (the source's name)
In short: (§2)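 Parasites in exponential growth, in BHI-tryptose + 5% FBS for T. cruzi or RPMI + 5% FBS for L. braziliensis, 28 °C, 24-well plates. Compounds in DMSO; miltefosine in ethanol. 2-day exposure, two PBS-glucose (5.5 mM) washes, then MTT 0.4 mg/mL for 4 h at 28 °C. SDS-isopropanol lysis, OD read. Triplicates, six growth controls.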

Trypanosoma cruzi [4] = test: Antitrypanosomal activity against Trypanosoma cruzi Y epimastigotes assessed as cell death after 2 days by MTT assay; type: functional; details: 48 h, read-out: ID50 (the source's name); in short: as §2
Trypanosoma cruzi [5] = test: Antitrypanosomal activity against Trypanosoma cruzi Colombiana epimastigotes assessed as cell death after 2 days by MTT assay; type: functional; details: 48 h, read-out: ID50 (the source's name); in short: as §2
[6] = Selectivity index, ratio of ID50 for mouse J774 cells to ID50 for Trypanosoma cruzi Tulahuen 2 epimastigotes; type: toxicity, cell-based; details: J774 cells versus Trypanosoma cruzi Tulahuen 2 epimastigotes, read-out: Selectivity Index
Trypanosoma cruzi [7] = test: Inhibition of mitochondrial dehydrogenase activity in Trypanosoma cruzi Y epimastigotes at 20 uM up to 120 mins by MTT assay
In short: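 Y-strain epimastigotes, 10⁶ per well in 500 μL medium, treated with 20 μM compound at 28 °C, untreated wells as time-matched controls. At each time point cells counted, then MTT (50 μL of 5 mg/mL in PBS) added for 4 h. Stopped with acidic isopropanol, A570 read. Activity given as percent of untreated control.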

Trypanosoma cruzi [8] = test: Antitrypanosomal activity against Trypanosoma cruzi CL Brener clone epimastigotes assessed as cell death at 25 uM after 2 days by MTT assay relative to control; type: functional
In short: (§3)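 Epimastigotes of each strain taken in exponential growth in BHI-tryptose with 5% FBS, 1 mL per well. Compounds added from DMSO and kept 2 days at 28 °C. Cells washed twice and resuspended in PBS-glucose (5.5 mM), then given 0.4 mg/mL MTT for 4 h at 28 °C. Lysis in SDS-isopropanol, OD read. Triplicate wells, six growth controls. PCyt taken against control, corrected for medium-only wells.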

Trypanosoma cruzi [9] = test: Antitrypanosomal activity against Trypanosoma cruzi Y epimastigotes assessed as cell death at 25 uM after 2 days by MTT assay relative to control; type: functional; in short: as §3
Trypanosoma cruzi [10] = test: Antitrypanosomal activity against Trypanosoma cruzi Colombiana epimastigotes assessed as cell death at 25 uM after 2 days by MTT assay relative to control; type: functional; in short: as §3
Leishmania braziliensis = test: Antileishmanial activity against Leishmania braziliensis MHOM/BR/00/LTB300 promastigotes assessed as cell death after 2 days by MTT assay; type: functional; details: MHOM/BR/00/LTB300, 48 h, read-out: ID50 (the source's name); in short: as §2
Salmonella typhimurium [11] = test: Mutagenic activity in Salmonella Typhimurium TA98 assessed as number of revertants at 0.2 to 15 ug/plate by Ames test in absence of S9 fraction; type: toxicity, organism-based; details: salmonella enterica subsp. enterica serovar typhimurium
In short: (§4)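 Direct plate incubation with S. typhimurium TA98 on minimal glucose agar. Toxicity to the strain tested first; doses run in triplicate from DMSO solutions, DMSO as negative control. Metabolic activation with 500 μL Aroclor-treated mouse liver S9. Positive controls: 4-nitro-o-phenylenediamine 20.0 μg/plate without S9; 2-aminofluorene 10.0 μg/plate with S9. Revertants counted manually; mutagenic if ≥2-fold the negative control at two consecutive doses.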

Salmonella typhimurium [12] = test: Mutagenic activity in Salmonella Typhimurium TA98 assessed as number of revertants at 0.2 to 15 ug/plate by Ames test in presence of S9 fraction; type: toxicity, organism-based; details: salmonella enterica subsp. enterica serovar typhimurium; in short: as §4
Trypanosoma cruzi [13] = test: Antitrypanosomal activity against Trypanosoma cruzi CL Brener clone trypomastigotes in parasite infected BALB/c mouse blood assessed as parasite lysis at 250 ug/ml after 24 hrs relative to control; type: functional
In short: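 Blood from BALB/c mice 7 days post-infection, taken by cardiac puncture into 3.8% sodium citrate (7:3). Compounds dissolved in DMSO, diluted in PBS to 100 or 250 μg/mL. 10 μL mixed with 100 μL infected blood (~10⁶ parasites/mL), in triplicate. Shaken 10 min at RT, held 4 °C for 24 h. Parasites counted by microscopy; gentian violet 250 μg/mL as standard.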

[14] = Cytotoxicity against mouse J774 cells; type: cell-based; details: read-out: ID50 (the source's name)
Salmonella typhimurium [15] = test: Mutagenic activity in Salmonella Typhimurium TA98 assessed as number of revertants at 0.05 to 4 ug/plate by Ames test in absence of S9 fraction; type: toxicity, organism-based; details: salmonella enterica subsp. enterica serovar typhimurium; in short: as §4
Salmonella typhimurium [16] = test: Mutagenic activity in Salmonella Typhimurium TA98 assessed as number of revertants at 0.05 to 4 ug/plate by Ames test in presence of S9 fraction; type: toxicity, organism-based; details: salmonella enterica subsp. enterica serovar typhimurium; in short: as §4
Trypanosoma cruzi [17] = test: Antitrypanosomal activity against Trypanosoma cruzi Y infected in Swiss albino mouse assessed as increase of mouse survival days at 10 mg/kg/day, po relative to control; type: functional
Trypanosoma cruzi [18] = test: Antitrypanosomal activity against Trypanosoma cruzi CL Brener clone infected in BALB/c mouse assessed as increase of mouse survival days at 10 mg/kg/day, po relative to control; type: functional
Trypanosoma cruzi [19] = test: Antitrypanosomal activity against Trypanosoma cruzi CL Brener clone infected in BALB/c mouse assessed as reduction of microbial antibody level at 10 mg/kg/day, po after 30 days by Wilconxon test; type: functional, organism-based
In short: (§5)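 Male BALB/c or Swiss albino mice, 30 days old, SPF, infected ip with 10³ blood trypomastigotes (CL Brener or Y). Oral dosing in PBS for 10 days. Controls: 10 mice on PBS; treated groups of 8. Tail-vein parasitemia weekly for 60 days, mortality recorded. Anti-T. cruzi antibodies measured by ELISA, run twice, at 30 and 60 or 90 days post-infection.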

Trypanosoma cruzi [20] = test: Antitrypanosomal activity against Trypanosoma cruzi CL Brener clone infected in BALB/c mouse assessed as reduction of microbial antibody level at 10 mg/kg/day, po after 90 days by Wilconxon test; type: functional, organism-based; in short: as §5
Trypanosoma cruzi [21] = test: Antitrypanosomal activity against Trypanosoma cruzi Y infected in Swiss albino mouse assessed as reduction of parasitemia level at 10 mg/kg/day, po by ELISA; type: functional, organism-based; in short: as §5
Trypanosoma cruzi [22] = test: Antitrypanosomal activity against Trypanosoma cruzi CL Brener clone infected in BALB/c mouse assessed as reduction of parasitemia level at 10 mg/kg/day, po by ELISA; type: functional, organism-based; in short: as §5

Row | Compound | inhibition of growth at 25 µM (Trypanosoma cruzi [1]) | IC50 (Trypanosoma cruzi [2]) | IC50 (Trypanosoma cruzi [3]) | IC50 (Trypanosoma cruzi [4]) | selectivity ratio [6] | inhibition (Trypanosoma cruzi [7]) | Activity (Trypanosoma cruzi [8]) | Activity (Trypanosoma cruzi [9]) | Activity (Trypanosoma cruzi [10]) | IC50 (Leishmania braziliensis) | other results
1 | CC1CS(=O)(=O)CCN1/N=C/c1ccc([N+](=O)[O-])o1 (configuration not stated) [NIFURTIMOX] | 100% | 7.7 µM | 4.9 µM | 9.7 µM | 41 | inactive |  |  |  |  | IC50 (Trypanosoma cruzi [5]): 3.4 µM
2 | O=C(c1ccccc1)c1c(C(F)(F)F)[n+]([O-])c2ccccc2[n+]1[O-] | 100% | 0.9 µM | 3.1 µM | 4 µM |  | Active | 97% | 100% | 100% | 1 µM | 
3 | CC(=O)c1c(C)[n+]([O-])c2cc(F)c(F)cc2[n+]1[O-] | 100% | 0.4 µM |  |  |  |  |  |  |  |  | Activity (Salmonella typhimurium [11]): Toxic; Activity (Salmonella typhimurium [12]): Toxic
4 | CC(=O)c1c(C(F)(F)F)[n+]([O-])c2cc(F)c(F)cc2[n+]1[O-] | 100% | 0.39 µM |  |  | 27.2 | Active |  |  |  |  | Activity (Trypanosoma cruzi [13]): 80%; CC50 [14]: 10.6 µM; Activity (Salmonella typhimurium [15]): Toxic; Activity (Salmonella typhimurium [16]): Toxic; survival at 10 mg/kg/day (Trypanosoma cruzi [17]): 62.5%; survival at 10 mg/kg/day (Trypanosoma cruzi [18]): 100%; Activity (Trypanosoma cruzi [19]): Active; Activity (Trypanosoma cruzi [20]): Active; Activity (Trypanosoma cruzi [21]): inactive; Activity (Trypanosoma cruzi [22]): Active
5 | CCOC(=O)c1c(-c2ccccc2)[n+]([O-])c2cc(Cl)c(Cl)cc2[n+]1[O-] | 99% | 11.3 µM | 16.4 µM | 7.1 µM |  |  | 94% | 100% | 100% | 3 µM | 
6 | Cc1c(C(=O)Nc2ccccc2)[n+]([O-])c2ccccc2[n+]1[O-] | 10% |  |  |  |  |  | 32% | 0% | 24% | > 50 µM | 
